Measurements taken from publication PMC5650512 (Cell chemical biology, 2017).

Legend:
MDA-MB-231 cells = experiment: Mitochondrial membrane potential ΔΨm; format: cell-based
AMPKα (p-Thr172) [1] = experiment: AMPKα Thr172 phosphorylation western blot, MCF-7; format: cell-based
MCF-7 cells [2] = experiment: Mitochondrial membrane potential ΔΨm; format: cell-based
Outline: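 JC-1 arm: MCF-7 cells exposed to test compound (20 µM, 4 h), with or without pre-treatment with (±)-14,15-EET (1 µM). Red/green ratio quantified as mean ± S.D. (n=4). TMRE arm: 20,000 cells/well grown overnight, TMRE 500 nM for 30 min at 37 °C, two washes in PBS/0.2% BSA, read Ex 530/Em 590 nm. FCCP (10 µM, 30 min) background subtracted.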

AMPKα (p-Thr172) [3] = experiment: AMPKα phosphorylation western blot, MDA-MB-231; format: cell-based; conditions: 1 µM; 24 hours
MCF-7 cells [4] = experiment: OCR and ECAR, XF Extracellular Flux Analyzer, MCF-7; format: cell-based
[5] = tested on: MCF-7 mammary fat pad xenograft; experiment: MCF-7 orthotopic mammary fat pad xenograft
T47D cell line = experiment: T47D cell growth; format: cell-based
MCF-7 cell line = experiment: MCF-7 cell proliferation; format: cell-based; conditions: for Abrogation of biguanide growth inhibition by (±)-14,15-EET: (±)-14,15-EET 1 µM, MTT at 24 hours
MCF-7 cells [6] = experiment: Cellular ATP by luminescent assay; format: cell-based; conditions: 6 hours, 10% serum
Outline: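 Cells seeded in 96-well plates and exposed to vehicle or test compound. Lysis solution added with 5 min orbital shaking, then luciferase/luminescent substrate; 10 min in the dark before reading luminescence. ATP was quantified against a standard curve of known ATP concentrations.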

[7] = Plasma concentration after ip dosing; format: in vivo, mice; conditions: female, athymic nude (Foxn1nu/Foxn1nu), mouse, 4 mg/kg/day
MDA-MB-231 cell line = experiment: MDA-MB-231 cell growth; format: cell-based
[8] = tested on: MDA-MB-435/LCC6 cell line; experiment: MDA-MB-435/LCC6 cell growth; format: cell-based; conditions: data not shown
CYP2J2 = target: T1, CYP2J2 (Homo sapiens, UniProt P51589); experiment: CYP2J2 AA epoxygenase activity; format: biochemical; conditions: data not shown
T1 sequence (P51589 1-502): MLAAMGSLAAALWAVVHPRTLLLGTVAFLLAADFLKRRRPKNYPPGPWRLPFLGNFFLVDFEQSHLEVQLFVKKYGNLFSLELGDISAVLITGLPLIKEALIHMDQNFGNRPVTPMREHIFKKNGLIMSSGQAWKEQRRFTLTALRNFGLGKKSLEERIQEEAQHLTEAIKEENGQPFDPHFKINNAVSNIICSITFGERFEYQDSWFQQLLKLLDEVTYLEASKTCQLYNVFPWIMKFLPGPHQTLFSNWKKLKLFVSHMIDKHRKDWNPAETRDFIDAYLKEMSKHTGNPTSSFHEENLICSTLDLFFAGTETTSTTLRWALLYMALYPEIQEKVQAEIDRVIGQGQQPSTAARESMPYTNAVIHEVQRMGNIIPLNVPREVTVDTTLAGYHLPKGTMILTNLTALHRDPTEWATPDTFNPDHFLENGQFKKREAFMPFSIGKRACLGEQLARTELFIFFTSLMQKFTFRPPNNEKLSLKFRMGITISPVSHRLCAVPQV

[9] = tested on: STAT3-Tyr705, p70 S6 Kinase-Thr389, mTOR-Ser2448, ERK1/2 phosphorylation; experiment: Western blot time course of signaling proteins, MCF-7; format: cell-based; conditions: 20 µM
CYP3A4 = CYP3A4 (Homo sapiens, UniProt P08684); experiment: Microsomal CYP3A4-mediated EET biosynthesis; format: biochemical; conditions: IC50, inhibition of CYP3A4-mediated synthesis of (±)-14,15-EET, 30 minutes exposure
Chain of CYP3A4 (P08684 whole entry): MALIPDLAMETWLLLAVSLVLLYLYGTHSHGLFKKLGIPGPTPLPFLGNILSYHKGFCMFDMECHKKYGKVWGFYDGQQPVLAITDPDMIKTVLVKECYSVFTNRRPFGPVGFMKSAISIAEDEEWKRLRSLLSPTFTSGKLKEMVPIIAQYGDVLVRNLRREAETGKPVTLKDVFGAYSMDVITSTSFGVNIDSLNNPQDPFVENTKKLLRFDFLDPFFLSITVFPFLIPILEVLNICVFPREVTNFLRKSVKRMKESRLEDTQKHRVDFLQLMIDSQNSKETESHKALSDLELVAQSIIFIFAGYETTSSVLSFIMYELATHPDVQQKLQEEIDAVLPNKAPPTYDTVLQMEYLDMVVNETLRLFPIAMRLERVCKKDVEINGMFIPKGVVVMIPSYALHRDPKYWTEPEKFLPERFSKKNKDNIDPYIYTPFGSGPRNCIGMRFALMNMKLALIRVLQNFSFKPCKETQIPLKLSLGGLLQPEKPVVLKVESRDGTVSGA

[10] = tested on: mTOR, PKC-ζ/λ, AMPKα in MCF-7 tumors; experiment: Signaling proteins in MCF-7 xenograft tumors; format: in vivo, mice
[11] = tested on: AMPKα in MDA-MB-231 tumors; experiment: Signaling proteins in MDA-MB-231 xenograft tumors; design: species or system mice; conditions: in vivo
[12] = tested on: cytochrome P450 reductase (CPR); experiment: Rate of reduction of cytochrome c by CPR; format: biochemical
Outline: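 Run in a quartz cuvette with 1 mL 0.3 M potassium phosphate, pH 8.3, containing cytochrome c (62 μM) and NADPH (50 μM). Reaction started by adding CPR (final 0.2 mg/mL). Absorbance at 550 followed in real time.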

MCF-7 cells [13] = experiment: Cellular EET levels by LC-ESI/MRM/MS; format: cell-based; conditions: 5 mM, 6 hours; P<0.05 for each regioisomer
[14] = metformin 2.5 or 5 mM, over 5 hours

## CCCCCC1OC1C/C=C\C/C=C\C/C=C\CCCC(=O)O (racemic) [(±)-14,15-EET, (±)-14,15-(5Z,8Z,11Z)-EET, reference compound]
MDA-MB-231 cells; exogenous (±)-14,15-EET, HBB 20 µM
  Rescue of HBB-reduced ΔΨm by pre-treatment: partly rescued
AMPKα (p-Thr172) [1]; 1 µM, 6 and 24 hours
  Effect on pAMPKα (Thr172) phosphorylation: suppression of pAMPKα phosphorylation
MCF-7 cells [2]; 1 µM, relative to control
  Effect on ΔΨm alone (JC-1): increased mitochondrial cross membrane potential
MCF-7 cells [2]; (±)-14,15-EET 1 µM, HBB 20 µM
  Rescue of HBB-reduced ΔΨm by pre-treatment: partly rescued
AMPKα (p-Thr172) [3]
  Effect on AMPK phosphorylation: no effect

## CCCCCC1OC1CCCCCCC/C=C\CCCC(=O)O (racemic) [(±)-14,15-EEZE]
AMPKα (p-Thr172) [1]; associated with OCR suppression
  Effect on AMPKα activation: early activation
MCF-7 cells [4]; 1.0 µM
  Effect on ECAR: suppressed
  Effect on OCR: suppressed

## NC(=O)c1ncn([C@@H]2O[C@H](CO)[C@@H](O)[C@H]2O)c1N [AICAR]
MCF-7 cells [4]; AICAR 100 µM
  Effect on ECAR: increased
  Effect on OCR: increased

## CCCCCCNC(=N)NC(=N)NCc1ccccc1 [HBB, N1-hexyl-N5-benzyl-biguanide]
MDA-MB-231 cells; 20 µM for 4 hours
  Effect on ΔΨm (JC-1): rapid reduction of ΔΨm
AMPKα (p-Thr172) [1]; 20 µM
  Effect on pAMPKα: activated pAMPKα within 30 minutes
[5]; 4 mg/kg/day, Gompertzian fitting P=0.0354
  Tumor size vs. vehicle: smaller than the vehicle-treated from day 8 onward
[5]; 6 mg/kg ip 4 days per week
  Hepatic or cardiac toxicities by post-mortem histopathology: no HBB-related hepatic or cardiac toxicities
[5]; 6 mg/kg ip 4 days per week (24 mg/kg/week), P=0.039
  Tumor size: reduced tumor size
[5]; 6 mg/kg ip 4 days per week, P=0.034
  Tumor weights at the end point relative to vehicle: half
[5]; ip daily beginning the day after tumor cell implantation
  Minimal effective dose (MED): 4 mg/kg
T47D cell line
  Abrogation of HBB growth inhibition by (±)-14,15-EET: abrogated most of the HBB inhibition
MCF-7 cells [2]; 20 µM for 4 hours
  Effect on ΔΨm (JC-1): rapid reduction of ΔΨm
MCF-7 cells [2]; TMRE 500 nM
  Effect on ΔΨm (TMRE, non-quenching conditions): inhibit ΔΨm in a dose dependent fashion
MCF-7 cell line
  Abrogation of HBB growth inhibition by EET analog C22: partially abrogated HBB inhibition
  Abrogation of biguanide growth inhibition by (±)-14,15-EET: part of the inhibition
MCF-7 cells [4]
  Potency of OCR inhibition compared to metformin: > 250 fold
MCF-7 cells [4]; HBB 20 and 40 µM
  Effect on ECAR: transient spike of ECAR, followed by inhibition without recovery
  Effect on OCR: rapid, dose-dependent reduction of OCR within 15 minutes
MCF-7 cells [6]; HBB
  Reduction of ATP: 30%
[7]
  concentration at 1 h: 530 nM
MDA-MB-231 cell line
  Abrogation of HBB growth inhibition by EETs: failed to counteract HBB inhibition
  Rescue from HBB inhibition by N-acetyl-cysteine (NAC): rescued by the antioxidant N-acetyl-cysteine (NAC)
[8]
  Abrogation of HBB growth inhibition by EETs: failed to counteract HBB inhibition
CYP2J2; microsomal
  Inhibition of AA epoxygenase activity of CYP2J2: did not inhibit
[9]; by 24 hours, presence or absence of serum
  Effect on mTOR, S6 kinase and ERK: Significant inhibition
[9]; independent of serum starvation
  Effect on p70 S6 kinase: rapid and transient activation of p70 S6 kinase at 30 minutes
[9]; presence of serum
  Effect on Stat3 phosphorylation: inhibited Stat3 phosphorylation
CYP3A4
  IC50: 9.5 µM
[10]; HBB 4 mg/kg/day vs. PBS, P=0.000119
  Intratumoral PKC-ζ/λ phospho-threonine 410/403 (RPPA): reduction of PKC-ζ/λ phospho-threonine 410/403
[10]; HBB 4 mg/kg/day vs. PBS, P=4.06×10^−6
  Intratumoral mTOR (RPPA): reduction of mTOR
[10]; in vivo
  AMPKα activation in tumors: failed to activate AMPKα
[11]
  AMPKα activation in tumors: did activate AMPKα

## CCCCNC(=N)NC(=N)N [buformin]
MCF-7 cell line
  Abrogation of biguanide growth inhibition by (±)-14,15-EET: part of the inhibition

## CN(C)C(=N)N=C(N)N [metformin]
MCF-7 cell line
  Abrogation of biguanide growth inhibition by (±)-14,15-EET: abrogated most of the growth inhibition
MCF-7 cells [4]; [14]
  Effect on ECAR: transient ECAR spike, followed by suppression of ECAR
  Effect on OCR: marginal suppression of OCR
MCF-7 cells [6]; metformin, normalized to cell number
  Effect on cellular ATP: no effect
CYP2J2; 0.75, […] or 3 mM
  Inhibition of AA epoxygenase activity of CYP2J2: not inhibited
[12]
  Inhibition of transfer of electrons from CPR (rate of reduction of cytochrome c): does not inhibit
MCF-7 cells [13]
  Intracellular EET levels: reduced

## [H]/N=C(/N)N/C(=N/[H])NCCc1ccccc1 [phenformin]
MCF-7 cell line
  Abrogation of biguanide growth inhibition by (±)-14,15-EET: part of the inhibition
